# The source made the active and inactive calls.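 How the source made its calls, unless noted: active means a full or partial loss of lipid-probe fluorescence in the fish gall bladder, intestine or both, judged by eye; inactive means no fluorescence loss, or compound toxic to the fish.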
# Tests used:
# [1] = inhibitors of TNFa-induced NFkB p65 translocation, primary screen, imaging, HUVEC, MLSMR starter and 10KST1 sets (AID 438;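 active means inhibition above 20% together with a positive visual image hit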;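 further: compound added about 3h40 before a 20 min TNFalpha stimulation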;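 on inhibition: signal is the nuclear over cytoplasmic p65 intensity ratio per well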); settings: HUVEC TNFa-induced p65 nuclear translocation; cell count: measured here: nuclei count (cytotoxicity indicator), at 2.08 µM; inhibition: at 2 µM, stronger effect = higher value, 0% TNFa-plus-vehicle, 100% no-TNFa wells
# [2] = endothelial E-selectin expression blockers – imaging, HUVEC, immunofluorescence, MLSMR starter and 10KST1 sets, primary screen (AID 487;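 active means visually confirmed hit in the image check and inhibition above 20%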;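 on inhibition: signal is fraction of cell area covered by stained E-selectin grains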;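 on nuclei count: 100% = median nuclei count of all wells on the same plate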); settings: HUVEC TNFalpha-induced E-selectin immunofluorescence imaging, at 2 µM; inhibition: stronger effect = higher value; nuclei count: measured here: cell number, toxicity
# [3] = Primary imaging screen for DUSP6 inhibitors that restore phospho-Erk in transfected HeLa cells, chemical complementation (AID 609;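 active means compounds giving at least 50% inhibition in the cell-based MKP-3 phosphatase rescue imaging test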;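 on inhibition: phospho-Erk level distribution per well compared with pooled transfected vehicle control wells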); settings: HeLa MKP-3 transfected, phospho-Erk imaging KS statistic, at 10 µM, cells stimulated with TPA for 15 min
# [4] = molecular target: Dual specificity protein phosphatase 6 (Homo sapiens) (UniProt Q16828); test: as above; settings: HeLa MKP-3 transfected, phospho-Erk imaging KS statistic; at 10 µM; stronger effect = higher value; cells stimulated with TPA for 15 min
# Dual specificity protein phosphatase 6 (Homo sapiens), sequence (Q16828 whole entry, looked up): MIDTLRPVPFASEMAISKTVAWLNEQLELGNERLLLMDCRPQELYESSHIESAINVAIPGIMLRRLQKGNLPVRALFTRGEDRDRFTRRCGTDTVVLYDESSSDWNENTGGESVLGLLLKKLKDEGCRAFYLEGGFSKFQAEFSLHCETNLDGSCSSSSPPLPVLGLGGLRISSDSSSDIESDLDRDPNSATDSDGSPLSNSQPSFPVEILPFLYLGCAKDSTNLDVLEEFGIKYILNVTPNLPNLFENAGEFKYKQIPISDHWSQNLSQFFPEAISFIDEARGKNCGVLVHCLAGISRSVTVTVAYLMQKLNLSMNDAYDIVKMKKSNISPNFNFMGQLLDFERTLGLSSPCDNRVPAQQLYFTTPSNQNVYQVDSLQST
# [5] = molecular target: Voltage-gated potassium channel subunit beta-2 (Rattus norvegicus) (UniProt P62483); test: inhibitors of rat Kvbeta2 reductase activity – biochemical, NADPH fluorescence, primary screen (AID 622;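 active means fluorescence slope higher than the sample average by over 3 SD, cut at about -0.22 in these data, passing the limit was not always enough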;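 further: slope of raw intensity against log time taken from 70 to 1610 s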); settings: recombinant KvBeta, 4-cyanobenzaldehyde reduction, at 10 µM, stronger effect = higher value
# Voltage-gated potassium channel subunit beta-2 (Rattus norvegicus), sequence (P62483 whole entry, looked up): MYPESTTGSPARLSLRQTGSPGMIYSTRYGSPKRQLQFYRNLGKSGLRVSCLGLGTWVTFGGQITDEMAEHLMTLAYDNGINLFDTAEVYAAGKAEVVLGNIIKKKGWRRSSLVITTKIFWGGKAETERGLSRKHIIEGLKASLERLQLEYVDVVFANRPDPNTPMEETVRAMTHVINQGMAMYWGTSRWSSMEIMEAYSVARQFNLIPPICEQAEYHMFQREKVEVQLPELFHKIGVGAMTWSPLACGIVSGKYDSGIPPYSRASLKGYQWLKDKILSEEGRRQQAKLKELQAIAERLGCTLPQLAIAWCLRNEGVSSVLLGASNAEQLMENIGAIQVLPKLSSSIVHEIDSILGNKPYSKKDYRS
# [6] = molecular target: Voltage-gated potassium channel subunit beta-2 (Rattus norvegicus) (UniProt P62483); test: enhancers of rat Kvbeta2 NADPH turnover – biochemical, NADPH fluorescence, primary screen (AID 623;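 active means NADPH fluorescence slope more negative than the mean of all samples by about 3 SD, 99.7% confidence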;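 further: fluorescence intensity change per second fitted from 20 to 320 s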); settings: Recombinant KvBeta, NADPH fluorescence decrease slope, 10 min; at 10 µM; stronger effect = lower value
# [7] = molecular target: Alpha-2C adrenergic receptor (Homo sapiens) (UniProt P18825); test: compounds altering alpha2C-coupled GIRK flux – cell-based, HEK293 alpha2C/GIRK1/2, thallium flux, primary screen (AID 624;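 active means fluorescence slope after compound addition differing from the mean of all screened samples at 99.7% confidence, in either direction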;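 further: slope of fluorescence ratio to pre-addition baseline per second over 15 to 24 s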); settings: thallium flux BTC fluorescence, at 10 µM, actives lie on both sides
# Alpha-2C adrenergic receptor (Homo sapiens), sequence (P18825 whole entry, looked up): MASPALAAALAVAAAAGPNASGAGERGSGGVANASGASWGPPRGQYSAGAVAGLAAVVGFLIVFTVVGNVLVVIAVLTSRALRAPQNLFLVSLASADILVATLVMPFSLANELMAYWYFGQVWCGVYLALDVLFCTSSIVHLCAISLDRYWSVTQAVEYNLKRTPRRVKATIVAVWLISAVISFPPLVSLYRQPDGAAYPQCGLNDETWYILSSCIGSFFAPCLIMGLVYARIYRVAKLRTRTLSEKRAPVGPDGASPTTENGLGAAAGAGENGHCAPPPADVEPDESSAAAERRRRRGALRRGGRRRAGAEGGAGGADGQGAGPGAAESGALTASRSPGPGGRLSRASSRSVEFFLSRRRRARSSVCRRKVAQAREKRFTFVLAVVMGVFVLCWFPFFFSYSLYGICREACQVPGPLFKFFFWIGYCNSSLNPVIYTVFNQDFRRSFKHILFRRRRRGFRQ
# [8] = inhibitors of larval lipid processing in zebrafish, primary screen, whole organism, PED6 fluorescence, gall bladder and intestine (AID 686); settings: Zebrafish larvae PED6 lipid processing, fluorescence scoring; screened at 20 µM (by protocol);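 further: larvae 5 to 7 days old with five fish per well; signal comes from phospholipase A2 cleavage of quenched PED6 carried via bile; overnight exposure to compound and PED6 before scoring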
# How it was run: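 system = live zebrafish larvae aged 5-7 days, whole organism | probe or stimulus = ingested quenched lipid PED6 at 100 nM | doses = 20 µM single dose | timing = overnight exposure | detection = fluorescence microscopy with visual scoring of gall bladder and intestine | read-out = visual per-well fluorescence inhibition score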
# [9] = loss of swimming-algae plug formation – whole organism, Chlamydomonas reinhardtii, WT vs cilia-less mutant, absorbance, 96-well, primary screen (AID 463189;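 active means inhibition at or above 50% relative to wild type and mutant plate controls; inactive means inhibition below 50%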;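 further: 0% = wild type cc124 cells in DMSO and 100% = ciliumless bld1 mutant cells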); settings: Chlamydomonas reinhardtii gravitaxis, OD600 absorbance, 2 days; at 10 µM; stronger effect = higher value
# [10] = measured here: cell density z-score
# [11] = measured here: nuclear c-Myc green intensity z-score
# [12] = measured here: nuclear pErk red intensity z-score, stronger effect = higher value
Structure (SMILES),cell count [1],inhibition [1],inhibition [2],nuclei count [2],"z-score [3, 10]","z-score [3, 11]","z-score [3, 12]",inhibition [4],fluorescence slope [5],NADPH fluorescence slope [6],slope [7],outcome [8],inhibition [9]
COc1cccc(N2CCN(C3CC(=O)N(c4cccc(Cl)c4)C3=O)CC2)c1 (stereo not given),325,-2.2% (inactive),-62.9% (inactive),80.7%,-0.898,1.47,-0.427,3.42% (inactive),-0.43 (inactive),-0.00011 (inactive),0.00471 (inactive),inactive,-11.3% (inactive)
COc1cc(C(=O)OCCN2CCCCC2)ccc1O,675,-2.2% (inactive),38.8% (inactive),199%,-0.395,-0.645,0.828,-3.98% (inactive),-0.493 (inactive),-0.000169 (inactive),0.00513 (inactive),inactive,17.1% (inactive)
c1csc(Cc2nn3c(-c4ccncc4)nnc3s2)c1,669,-1.9% (inactive),-17.9% (inactive),159%,0.0409,0.511,-0.101,-6.06% (inactive),-0.412 (inactive),-0.000115 (inactive),0.00514 (inactive),inactive,8.13% (inactive)
CCOc1cccc(-c2nnc3sc(-c4cccs4)nn23)c1,464,-0.1% (inactive),-85.6% (inactive),99.8%,-0.8,1.1,0.15,-2.47% (inactive),-0.456 (inactive),-6.5e-05 (inactive),0.00982 (inactive),inactive,18.9% (inactive)
COC(=O)c1cc(Br)c(=O)n(Cc2ccc3c(c2)OCO3)c1,533,2.2% (inactive),-141% (inactive),135%,0.138,0.394,1.32,-14% (inactive),-0.501 (inactive),-4.4e-05 (inactive),0.00422 (inactive),inactive,110% (active)
CN(C)CC(O)COc1ccc(C(C)(C)c2ccc(OCC(O)CN(C)C)cc2)cc1 (stereo not given),459,2.6% (inactive),-216% (inactive),154%,-1.06,1.22,0.592,-5.62% (inactive),-0.397 (inactive),-3.1e-05 (inactive),0.0054 (inactive),inactive,-19.9% (inactive)
O=C(CNC1=NCCC1)c1ccc2c(c1)OCCO2,488,-10.2% (inactive),-73% (inactive),161%,-0.692,-1.12,-0.547,28.6% (inactive),-0.485 (inactive),-0.000113 (inactive),0.006 (inactive),inactive,-8.59% (inactive)
CC(=O)c1cc(C#N)c(SCC(=O)C(C)(C)C)nc1C,620,-22.5% (inactive),43.4% (inactive),103%,-0.699,-0.489,-0.711,-3.95% (inactive),-0.462 (inactive),-1.9e-05 (inactive),0.00715 (inactive),inactive,42.5% (inactive)
CCn1cc(C(=O)NCC2CCCO2)c(=O)c2cc(F)c(N3CCN(C)CC3)cc21 (stereo not given),570,-6.7% (inactive),-14.6% (inactive),188%,-0.305,-1.21,2,1.75% (inactive),-0.388 (inactive),-2.9e-05 (inactive),0.00486 (inactive),inactive,4.63% (inactive)
CCOc1ccc(C2=Nn3c(nnc3-c3ccccn3)SC2)cc1,493,1.1% (inactive),-197% (inactive),107%,1.13,-0.317,0.587,-13.3% (inactive),-0.467 (inactive),-3.6e-05 (inactive),0.00617 (inactive),inactive,0.114% (inactive)
CC(C)Cc1nc(N2CCOCC2)c(C#N)c2c1CCC2,488,3.3% (inactive),-87.5% (inactive),114%,-1.23,0.0175,0.0727,-5.26% (inactive),-0.511 (inactive),-1.9e-05 (inactive),0.00512 (inactive),inactive; toxic,-5.18% (inactive)
CC1(C)NC(=O)N(CC(O)Cn2nnc3ccccc32)C1=O (stereo not given),372,3.9% (inactive),-188% (inactive),122%,0.214,0.212,2.03,-7.28% (inactive),-0.357 (inactive),2.5e-05 (inactive),0.0051 (inactive),inactive,6.41% (inactive)
CCCCNC(=O)N1CCOCCOCCN(C(=O)NCCCC)CCOCC1,524,-14.1% (inactive),-164% (inactive),138%,2.57,-1.63,-0.914,31.7% (inactive),-0.55 (inactive),-2.2e-05 (inactive),0.0049 (inactive),inactive,9.99% (inactive)
CN1CCc2c(sc3c2C(=O)NC(c2ccco2)N3)C1 (stereo not given),554,-12% (inactive),-9.3% (inactive),170%,-0.0126,-0.484,0.477,4.72% (inactive),-0.43 (inactive),-3.1e-06 (inactive),0.00594 (inactive),inactive,7.66% (inactive)
CN(C)c1nc2n(c(=O)n1)C(C#N)CS2 (stereo not given),364,-3.1% (inactive),-192% (inactive),105%,0.947,-1.21,-1.65,13.2% (inactive),-0.438 (inactive),-5.8e-06 (inactive),0.00693 (inactive),inactive,-3.08% (inactive)
COc1ccc(C2C(C#N)=C(N)Oc3n[nH]c(C)c32)cc1CSc1ccccn1 (stereo not given),648,-1.9% (inactive),9.1% (inactive),168%,-0.678,1.17,-0.733,-5.62% (inactive),-0.412 (inactive),-3.1e-05 (inactive),0.00563 (inactive),inactive,-9.39% (inactive)
c1coc(-c2nc3nc4ccccc4nc3n2-c2ccc3c(c2)OCCO3)c1,365,-1.4% (inactive),-29.5% (inactive),152%,0.934,0.669,-1.25,11.4% (inactive),-0.363 (inactive),-0.000166 (inactive),0.00503 (inactive),inactive,12.2% (inactive)
CCCCOc1ccc(C2CC(=O)N(C)C2=O)cc1 (stereo not given),641,-9.7% (inactive),63.8% (inactive),175%,-0.371,-0.965,1.92,7.48% (inactive),-0.516 (inactive),-6.5e-05 (inactive),0.00432 (inactive),inactive,3.29% (inactive)
O=C(N(c1ccccc1)c1ccccc1)n1ccnc1,543,-15.7% (inactive),-71.5% (inactive),169%,-1.35,-0.0585,1.08,-11.5% (inactive),-0.487 (inactive),-5.7e-05 (inactive),0.00471 (inactive),inactive,-0.901% (inactive)
CNc1nc(C)c(C#N)cc1C(C)=O,481,-11.7% (inactive),8.2% (inactive),166%,0.906,-0.478,-0.65,5.65% (inactive),-0.513 (inactive),-9.4e-05 (inactive),0.00563 (inactive),inactive,26.6% (inactive)
CCCCNC(=O)C(C#N)c1nc2ccccc2nc1N1CCN(c2ccccc2F)CC1 (stereo not given),406,7.2% (inactive),-12% (inactive),105%,-0.801,-1.22,0.341,-1.12% (inactive),-0.475 (inactive),-3.8e-05 (inactive),0.00688 (inactive),inactive,6.61% (inactive)
O=C(c1nsnc1-c1ccccc1O)N1CCCCC1,500,-8% (inactive),-58.8% (inactive),86.9%,0.333,0.0172,0.334,17.8% (inactive),-0.563 (inactive),-9.1e-06 (inactive),0.007 (inactive),inactive,24.8% (inactive)
CC(C)Cn1cnc2c(c1=O)c1nc3ccccc3nc1n2Cc1ccc2c(c1)OCO2,361,-3.7% (inactive),-15.2% (inactive),149%,0.279,-0.729,-0.248,9.42% (inactive),-0.393 (inactive),-0.000121 (inactive),0.00801 (inactive),inactive,1.23% (inactive)
CN1CCN(c2ncnc3c2[nH]c2ccc(F)cc23)CC1,330,-15.6% (inactive),-17.5% (inactive),64.2%,-0.484,0.264,-0.525,-8.76% (inactive),-0.382 (inactive),-8e-05 (inactive),0.00525 (inactive),inactive,32.3% (inactive)
OCCN(CCO)c1ncnc2c1sc1nc(N3CCOCC3)c3c(c12)CCCC3,597,-26.4% (inactive),-62.2% (inactive),167%,0.421,-0.458,-0.129,7.73% (inactive),-0.275 (inactive),1.3e-05 (inactive),0.00534 (inactive),inactive,-3.05% (inactive)

# Source: PubChem BioAssay
